From ChEMBL document CHEMBL1135836, “Cyclodextrin-derived host molecules as reversal agents for the neuromuscular blocker rocuronium bromide: synthesis and structure-activity relationships” (J Med Chem, 2002)
Blank lines part the entries; values can stand above or below the compound they belong to.

Key:
Type in all cases: functional
Cavia porcellus [1] = test: In vivo reversal activity versus ~90% block by rocuronium in guinea pig
In short: (§1)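 Male Dunkin-Hartley guinea pigs (600-900 g), anaesthetized ip with pentobarbitone 10 mg/kg plus urethane 1000 mg/kg, tracheotomized and ventilated. Continuous iv rocuronium infusion (~10 nmol kg-1 min-1) was raised to a steady 85-90% block. Increasing iv doses of agent were given cumulatively. ED50 = 50% recovery versus preblock twitch, by regression. Mean ± SEM of at least two experiments, or one.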

Cavia porcellus [2] = test: In vivo reversal activity versus ~90% block by rocuronium in guinea pig, expressed as % maximum reversal at 1018 umol/kg conc.; in short: as §1
Mus musculus [3] = organism: Mus musculus; test: In vitro reversal activity versus ~90% block by rocuronium in isolated mouse hemidiaphragm, expressed as % of maximum reversal at a conc. of 360 uM
Mus musculus [4] = organism: Mus musculus; test: In vitro reversal activity versus ~90% block by rocuronium in isolated mouse hemidiaphragm, expressed as effective conc.
Cavia porcellus [5] = test: In vivo reversal activity versus ~90% block by rocuronium in guinea pig, expressed as % of maximum reversal at 1.7 umol/kg conc.; in short: as §1
Mus musculus [6] = organism: Mus musculus; test: In vitro reversal activity versus ~90% block by rocuronium in isolated mouse hemidiaphragm, expressed as % of maximum reversal at 7.2 uM conc.
Cavia porcellus [7] = test: In vivo reversal activity versus ~90% block by rocuronium in guinea pig, expressed as % of maximum reversal at 0.2 umol/kg conc.; in short: as §1
Mus musculus [8] = organism: Mus musculus; test: In vitro reversal activity versus ~90% block by rocuronium in isolated mouse hemidiaphragm, expressed as % of maximum reversal at 3.6 uM conc.
Cavia porcellus [9] = test: In vivo reversal activity versus ~90% block by rocuronium in guinea pig, expressed as % of maximum reversal at 47umol/kg conc.
In short: (§2)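 Male Dunkin-Hartley guinea pigs (600-900 g) anaesthetized ip with pentobarbitone 10 mg/kg plus urethane 1000 mg/kg, tracheotomized and artificially ventilated. Continuous iv rocuronium bromide infusion (~10 nmol kg-1 min-1) raised until steady-state twitch block of 85-90%. Increasing single iv doses of reversal agent given by a separate catheter. Max reversal is peak twitch recovery versus preblock height at highest dose tested; means ± SEM, n ≥ 2 or single experiment.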

Mus musculus [10] = organism: Mus musculus; test: In vitro reversal activity versus ~90% block by rocuronium in isolated mouse hemidiaphragm, expressed as % of maximum reversal at 144 uM conc.
Cavia porcellus [11] = test: In vivo reversal activity versus ~90% block by rocuronium in guinea pig, expressed as % of maximum reversal at 33.1 umol/kg conc.; in short: as §2
Mus musculus [12] = organism: Mus musculus; test: In vitro reversal activity versus ~90% block by rocuronium in isolated mouse hemidiaphragm, expressed as % of maximum reversal at 10.8uM conc.
Cavia porcellus [13] = test: In vivo reversal activity versus ~90% block by rocuronium in guinea pig, expressed as % of maximum reversal at 11 umol/kg conc.; in short: as §1
Mus musculus [14] = organism: Mus musculus; test: In vitro reversal activity versus ~90% block by rocuronium in isolated mouse hemidiaphragm, expressed as % of maximum reversal at 252 uM conc.
Cavia porcellus [15] = test: In vivo reversal activity versus ~90% block by rocuronium in guinea pig, expressed as % of maximum reversal at 1.2 umol/kg conc.; in short: as §1
Mus musculus [16] = organism: Mus musculus; test: In vitro reversal activity versus ~90% block by rocuronium in isolated mouse hemidiaphragm, expressed as % of maximum reversal at 16.2 uM conc.
Cavia porcellus [17] = test: In vivo reversal activity versus ~90% block by rocuronium in guinea pig, expressed as % of maximum reversal at 2.1 umol/kg conc.; in short: as §2
Cavia porcellus [18] = test: In vivo reversal activity versus ~90% block by rocuronium in guinea pig, expressed as % of maximum reversal at 1.6 umol/kg conc.; in short: as §1
Mus musculus [19] = organism: Mus musculus; test: In vitro reversal activity versus ~90% block by rocuronium in isolated mouse hemidiaphragm, expressed as % of maximum reversal at 2.9 uM conc.
Felis catus [20] = test: Percent of maximum change in BP in anesthetized cat (dosed with standard combination of neostigmin (24.3 umol/kg) + atropine 15 umol/kg)
Felis catus [21] = test: Percent increase in contraction of nictitating membrane in anesthetized cat (dosed with standard combination of neostigmin (24.3 umol/kg) + atropine 15 umol/kg)
Felis catus [22] = test: Percent of maximum change of HR in anesthetized cat (dosed with standard combination of neostigmin (24.3 umol/kg) + atropine 15 umol/kg)
Felis catus [23] = test: Percent of maximum change of decrease in HR (bpm) by vagal stimulation in anesthetized cat (dosed with standard combination of neostigmin (24.3 umol/kg) + atropine 15 umol/kg)
Cavia porcellus [24] = test: In vivo reversal activity versus ~90% block by rocuronium in guinea pig, expressed as % of maximum reversal at 9.6 […] conc.; in short: as §2

- EC50 (Mus musculus [4]): 1.8 µM
SMILES: O=S(=O)([O-])CCCSCC1O[C@@H]2O[C@@H]3C(CSCCCS(=O)(=O)[O-])O[C@H](O[C@@H]4C(CSCCCS(=O)(=O)[O-])O[C@H](O[C@@H]5C(CSCCCS(=O)(=O)[O-])O[C@H](O[C@@H]6C(CSCCCS(=O)(=O)[O-])O[C@H](O[C@@H]7C(CSCCCS(=O)(=O)[O-])O[C@H](O[C@@H]8C(CSCCCS(=O)(=O)[O-])O[C@H](O[C@@H]9C(CSCCCS(=O)(=O)[O-])O[C@H](O[C@H]1C(O)C2O)C(O)C9O)C(O)C8O)C(O)C7O)C(O)C6O)C(O)C5O)C(O)C4O)C(O)C3O.[Na+].[Na+].[Na+].[Na+].[Na+].[Na+].[Na+].[Na+] (some centres undefined)
- ED50 (Cavia porcellus [1]): 0.07 µmol/kg
- Max reversal (Cavia porcellus [7]): 98.6%
- Max reversal (Mus musculus [8]): 99.3%

- EC50 (Mus musculus [4]): 34.6 µM
SMILES: OCC1O[C@@H]2O[C@@H]3C(CO)O[C@H](O[C@@H]4C(CO)O[C@H](O[C@@H]5C(CO)O[C@H](O[C@@H]6C(CO)O[C@H](O[C@@H]7C(CO)O[C@H](O[C@@H]8C(CO)O[C@H](O[C@@H]9C(CO)O[C@H](O[C@H]1C(O)C2O)C(O)C9O)C(O)C8O)C(O)C7O)C(O)C6O)C(O)C5O)C(O)C4O)C(O)C3O (some centres undefined)
- ED50 (Cavia porcellus [1]): 4 µmol/kg
- Max reversal (Cavia porcellus [9]): 104.7%
- Max reversal (Mus musculus [10]): 94.1%

- EC50 (Mus musculus [4]): 5 µM
SMILES: NC(=O)CCCSCC1O[C@@H]2O[C@@H]3C(CSCCCC(N)=O)O[C@H](O[C@@H]4C(CSCCCC(N)=O)O[C@H](O[C@@H]5C(CSCCCC(N)=O)O[C@H](O[C@@H]6C(CSCCCC(N)=O)O[C@H](O[C@@H]7C(CSCCCC(N)=O)O[C@H](O[C@@H]8C(CSCCCC(N)=O)O[C@H](O[C@@H]9C(CSCCCC(N)=O)O[C@H](O[C@H]1C(O)C2O)C(O)C9O)C(O)C8O)C(O)C7O)C(O)C6O)C(O)C5O)C(O)C4O)C(O)C3O (some centres undefined)
- ED50 (Cavia porcellus [1]): 0.58 µmol/kg
- Max reversal (Cavia porcellus [11]): 94.2%
- Max reversal (Mus musculus [12]): 85.4%

- EC50 (Mus musculus [4]): 9.1 µM
SMILES: O=C(O)CCOCCSCC1O[C@@H]2O[C@@H]3C(CSCCOCCO)O[C@H](O[C@@H]4C(CSCCOCCO)O[C@H](O[C@@H]5C(CSCCOCCO)O[C@H](O[C@@H]6C(CSCCOCCO)O[C@H](O[C@@H]7C(CSCCOCCO)O[C@H](O[C@@H]8C(CSCCOCCO)O[C@H](O[C@@H]9C(CSCCOCCO)O[C@H](O[C@H]1C(O)C2O)C(O)C9O)C(O)C8O)C(O)C7O)C(O)C6O)C(O)C5O)C(O)C4O)C(O)C3O (some centres undefined)
- ED50 (Cavia porcellus [1]): 0.47 µmol/kg
- Max reversal (Mus musculus [16]): 66.1%
- Max reversal (Cavia porcellus [17]): 92.2%

Continued, compound first:

SMILES: OCC1O[C@@H]2O[C@@H]3C(CO)O[C@H](O[C@@H]4C(CO)O[C@H](O[C@@H]5C(CO)O[C@H](O[C@@H]6C(CO)O[C@H](O[C@@H]7C(CO)O[C@H](O[C@H]1C(O)C2O)C(O)C7O)C(O)C6O)C(O)C5O)C(O)C4O)C(O)C3O (some centres undefined)
- ED50 (Cavia porcellus [1]): 1580 µmol/kg
- Max reversal (Cavia porcellus [2]): 6.4%
- Max reversal (Mus musculus [3]): 9.7%
- EC50 (Mus musculus [4]): > 360 µM

SMILES: O=S(=O)([O-])CSCC1O[C@@H]2O[C@@H]3C(CSCS(=O)(=O)[O-])O[C@H](O[C@@H]4C(CSCS(=O)(=O)[O-])O[C@H](O[C@@H]5C(CSCS(=O)(=O)[O-])O[C@H](O[C@@H]6C(CSCS(=O)(=O)[O-])O[C@H](O[C@@H]7C(CSCS(=O)(=O)[O-])O[C@H](O[C@@H]8C(CSCS(=O)(=O)[O-])O[C@H](O[C@@H]9C(CSCS(=O)(=O)[O-])O[C@H](O[C@H]1C(O)C2O)C(O)C9O)C(O)C8O)C(O)C7O)C(O)C6O)C(O)C5O)C(O)C4O)C(O)C3O.[Na+].[Na+].[Na+].[Na+].[Na+].[Na+].[Na+].[Na+] (some centres undefined)
- ED50 (Cavia porcellus [1]): 0.06 µmol/kg
- Max reversal (Cavia porcellus [5]): 106.5%
- Max reversal (Mus musculus [6]): 101.4%
- EC50 (Mus musculus [4]): 0.36 µM

SMILES: O=C([O-])c1ccccc1SCC1O[C@@H]2O[C@@H]3C(CO)O[C@H](O[C@@H]4C(CO)O[C@H](O[C@@H]5C(CO)O[C@H](O[C@@H]6C(CO)O[C@H](O[C@@H]7C(CO)O[C@H](O[C@@H]8C(CO)O[C@H](O[C@@H]9C(CO)O[C@H](O[C@H]1C(O)C2O)C(O)C9O)C(O)C8O)C(O)C7O)C(O)C6O)C(O)C5O)C(O)C4O)C(O)C3O.[Na+] (some centres undefined)
- ED50 (Cavia porcellus [1]): 1.3 µmol/kg
- Max reversal (Cavia porcellus [13]): 93%
- Max reversal (Mus musculus [14]): 86.3%
- EC50 (Mus musculus [4]): 97.6 µM

SMILES: OC1C(O)[C@@H]2O[C@H]3OC(CSCCCc4nn[n-]n4)[C@@H](O[C@H]4OC(CSCCCc5nn[n-]n5)[C@@H](O[C@H]5OC(CSCCCc6nn[n-]n6)[C@@H](O[C@H]6OC(CSCCCc7nn[n-]n7)[C@@H](O[C@H]7OC(CSCCCc8nn[n-]n8)[C@@H](O[C@H]8OC(CSCCCc9nn[n-]n9)[C@@H](O[C@H]9OC(CSCCCc%10nn[n-]n%10)[C@@H](O[C@H]1OC2CSCCCc1nn[n-]n1)C(O)C9O)C(O)C8O)C(O)C7O)C(O)C6O)C(O)C5O)C(O)C4O)C(O)C3O.[Na+].[Na+].[Na+].[Na+].[Na+].[Na+].[Na+].[Na+] (some centres undefined)
- ED50 (Cavia porcellus [1]): 0.22 µmol/kg
- Max reversal (Cavia porcellus [15]): 109%
- Max reversal (Mus musculus [8]): 89.9%
- EC50 (Mus musculus [4]): 0.6 µM

SMILES: O=C([O-])Cc1ccc(SCC2O[C@@H]3O[C@@H]4C(CSc5ccc(CC(=O)[O-])cc5)O[C@H](O[C@@H]5C(CSc6ccc(CC(=O)[O-])cc6)O[C@H](O[C@@H]6C(CSc7ccc(CC(=O)[O-])cc7)O[C@H](O[C@@H]7C(CSc8ccc(CC(=O)[O-])cc8)O[C@H](O[C@@H]8C(CSc9ccc(CC(=O)[O-])cc9)O[C@H](O[C@@H]9C(CSc%10ccc(CC(=O)[O-])cc%10)O[C@H](O[C@@H]%10C(CSc%11ccc(CC(=O)[O-])cc%11)O[C@H](O[C@H]2C(O)C3O)C(O)C%10O)C(O)C9O)C(O)C8O)C(O)C7O)C(O)C6O)C(O)C5O)C(O)C4O)cc1.[Na+].[Na+].[Na+].[Na+].[Na+].[Na+].[Na+].[Na+] (some centres undefined)
- ED50 (Cavia porcellus [1]): 0.14 µmol/kg
- Max reversal (Cavia porcellus [18]): 103.8%
- EC50 (Mus musculus [4]): 1.4 µM
- Max reversal (Mus musculus [19]): 98.9%

SMILES: CN(C)C(=O)Oc1cccc([N+](C)(C)C)c1.CN1[C@@H]2CC[C@H]1C[C@H](OC(=O)C(CO)c1ccccc1)C2.[Br-] (some centres undefined)
- BP (Felis catus [20]): 17.7 mmHg
- Increase (Felis catus [21]): -7.2%
- HR (Felis catus [22]): -7.1 beats min-1
- Decrease (Felis catus [23]): -64.8%

SMILES: O=C([O-])CSCC1O[C@@H]2O[C@@H]3C(CSCC(=O)[O-])O[C@H](O[C@@H]4C(CSCC(=O)[O-])O[C@H](O[C@@H]5C(CSCC(=O)[O-])O[C@@H](O[C@@H]6C(CSCC(=O)[O-])O[C@H](O[C@@H]7C(CSCC(=O)[O-])O[C@H](O[C@@H]8C(CSCC(=O)[O-])O[C@H](O[C@H]1C(O)C2O)C(O)C8O)C(O)C7O)C(O)C6O)C(O)C5O)C(O)C4O)C(O)C3O.[Na+].[Na+].[Na+].[Na+].[Na+].[Na+].[Na+] (some centres undefined)
- ED50 (Cavia porcellus [1]): 0.93 µmol/kg
- Max reversal (Cavia porcellus [24]): 89.6%
- Max reversal (Mus musculus [16]): 97.3%
- EC50 (Mus musculus [4]): 6.5 µM
